From ChEMBL document CHEMBL4118164, “Discovery of (E)-1-amino-4-phenylbut-3-en-2-ol derivatives as novel neuraminidase inhibitors” (Bioorg Med Chem Lett, 2018) come the findings set out here.

The target of this test is Neuraminidase (Influenza A virus, UniProt B4URF0). The test can be described thus: Inhibition of Influenza A H1N1 virus neuraminidase activity preincubated for 2 mins followed by MUNANA substrate addition measured after 30 mins by […]. The method in brief:
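Test compounds were dissolved in DMSO as stock solutions and diluted with assay buffer to four concentrations, spaced tenfold apart. Neuraminidase inhibition was measured with a commercial neuraminidase-inhibitor screening kit using a fluorescent read-out. IC50 values are means of three or more experiments.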

Chain of Neuraminidase (B4URF0 whole entry): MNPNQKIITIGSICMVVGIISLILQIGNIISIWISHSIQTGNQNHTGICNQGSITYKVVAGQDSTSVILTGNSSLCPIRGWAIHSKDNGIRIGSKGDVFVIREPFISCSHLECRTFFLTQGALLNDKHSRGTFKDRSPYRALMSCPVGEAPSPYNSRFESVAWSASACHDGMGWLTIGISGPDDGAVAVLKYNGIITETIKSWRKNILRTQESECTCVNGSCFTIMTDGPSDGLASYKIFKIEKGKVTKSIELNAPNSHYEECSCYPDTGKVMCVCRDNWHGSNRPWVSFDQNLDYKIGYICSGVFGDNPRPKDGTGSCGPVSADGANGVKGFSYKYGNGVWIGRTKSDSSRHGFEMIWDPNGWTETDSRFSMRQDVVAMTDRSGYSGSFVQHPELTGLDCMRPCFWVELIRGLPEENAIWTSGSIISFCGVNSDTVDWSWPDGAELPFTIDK

`NCC(O)c1ccccc1` (stereo unspecified) displayed an IC50 of 870 µM.

In turn, `NCC(O)/C=C/c1ccccc1` (stereo unspecified) [listing 1 of 2 here] showed an IC50 of 214 µM. Consider `CC(C)(C)OC(=O)/N=C(\NCC(O)/C=C/c1ccccc1)NC(=O)OC(C)(C)C` (stereo unspecified), for which the IC50 came out at 103 µM. Under `NCC(O)c1ccsc1` (stereo unspecified) stands 8900 µM; under `O=S(=O)(NCC(O)/C=C/c1ccccc1)c1ccccc1` (stereo unspecified), 7.6 µM. As for `COc1cccc(S(=O)(=O)NCC(O)/C=C/c2ccccc2)c1` (stereo unspecified), the midpoint of inhibition, the IC50, lay at 7.2 µM. As for `Cc1ccc(CN(Cc2ccc(C)cc2)CC(O)/C=C/c2ccccc2)cc1` (stereo unspecified), the IC50 was 50.7 µM. As for `COc1ccccc1S(=O)(=O)NCC(O)/C=C/c1ccccc1` (stereo unspecified), the IC50 turned out to be 8 µM. Under `COc1ccc(S(=O)(=O)NCC(O)/C=C/c2ccccc2)cc1` (stereo unspecified) stands 6.4 µM; under `COc1ccccc1C(O)CN` (stereo unspecified), 5200 µM. Under `OC(/C=C/c1ccccc1)CN(Cc1ccccc1)Cc1ccccc1` (stereo unspecified) stands 41.5 µM. Under `COC(=O)c1ccc(C(=O)NCC(/C=C/c2ccccc2)OC(=O)c2ccc(C(=O)OC)cc2)cc1` (stereo unspecified) stands 40.5 µM; under `COc1cccc(C(O)CN)c1` (stereo unspecified), 6100 µM; under `O=S(=O)(NCC(O)/C=C/c1ccccc1)c1ccc(OCc2ccccc2)cc1` (stereo unspecified), 11.1 µM. The compound `N#Cc1ccc(CN(Cc2ccc(C#N)cc2)CC(O)/C=C/c2ccccc2)cc1` (stereo unspecified) yielded an IC50 of 49.8 µM.

For `COC(=O)c1ccc(S(=O)(=O)NCC(O)/C=C/c2ccccc2)cc1` (stereo unspecified), the concentration for half-maximal inhibition (IC50) came out at 13.3 µM. With `NCC(O)/C=C/c1ccccc1` (stereo unspecified) [listing 2 of 2 here], the IC50 was found to be 207 µM.

As to `N#Cc1ccc(S(=O)(=O)NCC(O)/C=C/c2ccccc2)cc1` (stereo unspecified), the concentration for half-maximal inhibition (IC50) was determined as 11.4 µM. With `O=S(=O)(NCC(O)/C=C/c1ccccc1)c1ccc(Br)cc1` (stereo unspecified), the IC50 stood at 9.4 µM.

Consider `Cc1ccc(C(=O)NCC(/C=C/c2ccccc2)OC(=O)c2ccc(C)cc2)cc1` (stereo unspecified), for which the half-inhibitory concentration (IC50) is 61.5 µM. Then `Cc1ccc(S(=O)(=O)NCC(O)/C=C/c2ccccc2)cc1` (stereo unspecified), with 7.6 µM; and `N#Cc1ccc(C(=O)NCC(/C=C/c2ccccc2)OC(=O)c2ccc(C#N)cc2)cc1` (stereo unspecified), with 33 µM. The compound `CC(C)(C)OC(=O)NCC(O)/C=C/c1ccccc1` (stereo unspecified) came in with an IC50 of 106 µM.

Compound `O=S(=O)(NCC(O)/C=C/c1ccccc1)c1ccc(F)cc1` (stereo unspecified) registered a concentration for half-maximal inhibition (IC50) of 7.9 µM. Then `O=S(=O)(NCC(O)/C=C/c1ccccc1)c1ccc(Cl)cc1` (stereo unspecified), with 9.2 µM.

`OC(/C=C/c1ccccc1)CN(Cc1ccc(C(F)(F)F)cc1)Cc1ccc(C(F)(F)F)cc1` (stereo unspecified): the IC50 was found to be 32.8 µM.
